Source: PubChem
IMP-1 inh = inhibitors of Pseudomonas aeruginosa IMP-1 metallo-beta-lactamase; purified IMP-1, nitrocefin hydrolysis, epi-absorbance fluorescence; 290,000 tested, 0.45% active; inhibition, % at 5.6 µM;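 active means inhibition above the mean plus 3 SD of all compounds in the same screening run, cut at about 4.5% in these data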;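 further: 0% = IMP-1 with DMSO and 100% = DMSO wells lacking enzyme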
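Test system: recombinant IMP-1 enzyme, purified / Medium: HEPES buffer pH 7.1 with ZnSO4 and Brij 35 / Doses: single dose, 5.6 µM / Times: 25 °C, 15 min preincubation, 25 min reaction / Detection: Epi-absorbance via hydrolysed-nitrocefin quenching of white-plate fluorescence, 480/530 nm, EDTA stop / Evaluation: percent inhibition from optical density relative to buffer-blank wells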
Mdm2 MdmX PPI = human Mdm2/MdmX binding inhibition. 330,000 tested, 3% active. O15151+Q00987. inhibition, % at 8 µM. SaOS-2 split-luciferase Mdm2/MdmX complementation, luminescence. AID 485346;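 active means inhibition of at least 50% at 8 µM in the primary screen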
697 NFkB inh = inhibitors of the PMA/ionomycin-induced NF-kB reporter in 697 B cells. 330,000 tested, 0.33% active. 697 B-cell NF-kB luciferase reporter, 16 h. AID 435022. inhibition, % at 4 µM; in the data active means inhibition above about 35%
aSyn UTR inh = 5' untranslated region of α-synuclein, MLPCN primary screen; alpha-synuclein 5'UTR reporter, inhibitor activity; inhibition, % (tested at 7.5 µM); 300,000 tested, 0.82% active; AID 1813; in the data active means inhibition above about 60%;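 further: H4 neuroglioblastoma cells stably carrying SNCA 5'UTR luciferase fusion; 0% = DMSO wells and 100% = positive control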
VIM-2 inhibitor = blocks Pseudomonas aeruginosa VIM-2 metallo-beta-lactamase. purified VIM-2, nitrocefin hydrolysis, epi-absorbance fluorescence. inhibition, % at 5.6 µM. 290,000 tested, 0.89% active. AID 1527;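 active means inhibition above the mean of all tested compounds plus 3 SD, cutoff set per screening run, cut at about 7.5% in these data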;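 further: red hydrolysis product quenches plate fluorescence so inhibitors raise well fluorescence; 0% = enzyme with DMSO and 100% = DMSO without enzyme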
Jurkat NFkB inh = inhibitors of the PMA/ionomycin-induced NF-kB reporter in Jurkat cells. PMA/ionomycin-induced NF-kB luciferase reporter, luminescence. inhibition, % at 4 µM. 330,000 tested, 0.53% active. AID 435003; in the data active means inhibition above about 50%
Mdm2-MdmX conf = confirmation of human Mdm2/MdmX interaction inhibitors; shares compounds with Mdm2 MdmX PPI; inhibition, % at 8 µM; Mdm2-MdmX binding, luminescent assay; 10,000 tested, 55% active; in the data active means inhibition above about 40%
FLuc counter = full-length luciferase inhibition in Mdm2/MdmX counter-screen; shares compounds with Mdm2 MdmX PPI; SaOS-2 full-length luciferase counterscreen, luminescence; inhibition, % at 8 µM; 6,200 tested, 77% active; AID 504607;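 active means mean inhibition at 8 µM reaching about 37%, which flags the compound as non-specific, limit read from the data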;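 further: p53-null SaOS-2 cells with luciferase driven by a doxycycline-inducible promoter; compound on cells about two nights before reading with doxycycline added after day one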
* = called active by the depositor; . = no result given. Rows were chosen to be rich in hits. Some 4.7% of all compounds tested hit in one or more screens of this group.

SMILES	IMP-1 inh	Mdm2 MdmX PPI	697 NFkB inh	aSyn UTR inh	VIM-2 inhibitor	Jurkat NFkB inh	Mdm2-MdmX conf	FLuc counter
CC(C)c1nnc(NC(=O)c2nc(S(=O)(=O)Cc3ccccc3)ncc2Cl)s1	-2	97*	-66	-81	-5	0	76*	50*
Nc1nonc1-c1nc2ccccc2n1CC(=O)Nc1ccccc1	-3	78*	-4	-9	-3	31	69*	25
Cc1ccc([C@@H]2CC=C(C(=O)O)[C@H](c3ccc(Cl)cc3)N2S(=O)(=O)c2ccccc2C)cc1	.	10	12	.	.	5	.	.
CCCN1CCC(=O)N(CCSc2ccc(C)cc2)CC1	.	-6	-6	-79	.	-23	.	.
COC(=O)c1ccc(NC(=S)Nc2ccccc2)cc1	-1	-7	-4	-131	-3	-5	.	.
CCOc1cc(CNc2ccc3c(c2)OCCO3)cc(Br)c1OCC	2	73*	-47	97*	1	42	70*	62*
CCOC(=O)c1c(C)nc2c(c1-c1cc(OC)ccc1OC)C(=O)CC(C)(C)C2	-3	-3	-19	11	-3	-1	.	.
CCOC(=O)C1=CN(Cc2ccco2)S(=O)(=O)N(CC)C1c1ccccc1 (configuration not stated)	.	23	-2	.	.	.	.	.
CNc1ncnc2c1ncn2[C@@H]1O[C@H](CO)[C@@H](O)[C@H]1O	.	0	18	.	.	19	.	.
Oc1ccc2ccccc2c1N=Nc1ccccc1F	-4	-9	-33	-13	-3	-8	.	.
COc1ccc(OCC(=O)Nc2cc(-c3nn(C)c(=O)c4ccccc34)ccc2N2CCOCC2)cc1	-4	67*	8	39	-2	-24	19	.
S=C(Nc1ccccc1)Nc1nc2ccccc2n1CCOc1ccc(Cl)cc1	0	84*	-2	-19	-2	-7	41*	68*
CCOC(=O)c1sc2nc(CSc3ccccc3)nc(N3CCCN(C)CC3)c2c1C	-1	74*	4	78*	2	6	43*	63*
COc1ccc2[nH]c3c(N4CCc5ccccc5C4)ncnc3c2c1	-3	76*	-81	43	-3	35	50*	63*
Cc1n[nH]c(C)c1N=Nc1cc(Cl)ccc1Cl	-2	52*	-5	15	-1	10	40	39*
CCN1CCCC1CN(Cc1cc2ccc(C)cc2[nH]c1=O)C(=S)Nc1ccc(F)cc1 (configuration not stated)	0	60*	6	-27	10*	14	35	63*
COc1cc(NC(=O)CSc2nc(=O)n(CCN3CCOCC3)c3c2CCCC3)cc(OC)c1	.	27	-14	-13	.	9	.	.
COc1cccc(C(=O)N/N=C(\C)c2ccc(NC(=O)Cc3ccccc3)cc2)c1OC	-3	-17	-3	-88	-4	-31	.	.
COc1cc(OC)cc(C(=O)NC(=S)NNC(=O)c2cnccn2)c1	-3	60*	11	73*	0	4	34	.
Cc1cccc(OCC(=O)NC(C)C(=O)N/N=C/c2c(OCc3ccccc3)ccc3ccccc23)c1 (configuration not stated)	1	76*	-44	-138	-2	-62	36	69*
N#Cc1cccc(S(=O)(=O)N2CCN(c3ccnc4cc(Cl)ccc34)CC2)c1	0	31	26	30	1	34	.	.
CCN1C(=O)CC(c2ccccc2)N(C2CCCC2)c2nc(Nc3ccc(C(=O)NC4CCN(C)CC4)cc3OC)ncc21 (configuration not stated)	.	98*	-15	.	.	-5	46*	78*
Cc1ccnc(NC(c2cccnc2)c2ccc3cccnc3c2O)c1 (configuration not stated)	-2	33	-37	-9	-4	-2	.	.
